Target: Sodium- and chloride-dependent GABA transporter 1 (Homo sapiens, UniProt P30531)
Type: cell-based
Details: read-out: IC50

Sequence of Sodium- and chloride-dependent GABA transporter 1 (Homo sapiens, UniProt P30531) (P30531 whole entry): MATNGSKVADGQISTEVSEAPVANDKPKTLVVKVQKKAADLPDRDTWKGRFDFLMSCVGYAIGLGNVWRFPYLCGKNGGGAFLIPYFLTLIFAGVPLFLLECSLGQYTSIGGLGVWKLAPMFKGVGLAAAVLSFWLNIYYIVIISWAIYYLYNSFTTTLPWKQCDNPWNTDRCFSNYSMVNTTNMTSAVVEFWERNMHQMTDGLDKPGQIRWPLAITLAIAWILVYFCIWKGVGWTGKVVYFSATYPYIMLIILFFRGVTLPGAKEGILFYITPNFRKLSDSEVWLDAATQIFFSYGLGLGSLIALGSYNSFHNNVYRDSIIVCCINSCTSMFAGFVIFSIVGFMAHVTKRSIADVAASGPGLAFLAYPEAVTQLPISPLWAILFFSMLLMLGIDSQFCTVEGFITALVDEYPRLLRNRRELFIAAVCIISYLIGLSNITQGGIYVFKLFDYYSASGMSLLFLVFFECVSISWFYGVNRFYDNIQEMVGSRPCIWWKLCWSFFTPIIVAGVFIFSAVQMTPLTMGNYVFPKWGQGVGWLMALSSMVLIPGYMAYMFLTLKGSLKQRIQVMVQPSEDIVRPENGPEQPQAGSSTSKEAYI

Compound	IC50
O=C(OC1CCN(Cc2ccccc2)CC1)c1ccc(Cl)cc1Cl	> 1000 µM
O=C(OC1CCN(Cc2ccccc2)CC1)c1ccccc1	> 1000 µM
Clc1ccc(CNC2CCN(Cc3ccccc3)CC2)c(Cl)c1	> 400 µM

Target: Sodium- and chloride-dependent GABA transporter 1 (Mus musculus, UniProt P31648)
Experiment: Inhibition of mouse GAT1 expressed in HEK293 cells assessed as reduction in [3H]GABA uptake after 3 mins by scintillation counting method
Type: cell-based
Details: not given
Summary of the method: (§1)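 HEK293 lines stably expressing a single mouse GAT subtype, kept under blasticidin-S (5 µg/mL) selection. Cells were assayed about 24 h after plating with 30 nM [3H]GABA plus varying compound concentrations for 3 min at 37 °C in HBSS buffered with 20 mM HEPES (1 mM CaCl2, 1 mM MgCl2, pH 7.4). Cells were washed ice-cold and radioactivity counted. IC50 came from sigmoidal variable-slope fits.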

Compound	IC50
O=C(NC1CCN(Cc2ccccc2)CC1)c1cccnc1Cl	> 1000 µM
O=C(NC1CCN(Cc2cccs2)CC1)c1ccc(Cl)nc1Cl	> 300 µM
O=C(NC1CCN(Cc2ccccc2)CC1)c1ccnc(Cl)c1	> 1000 µM
Cc1cccc(CN2CCC(NC(=O)c3ccc(Cl)cc3Cl)CC2)c1	> 300 µM
COc1cccc(CN2CCC(NC(=O)c3ccncc3)CC2)c1	> 1000 µM
O=C(NC1CCN(Cc2cccc(OC(F)(F)F)c2)CC1)c1ccc(Cl)cc1Cl	> 1000 µM
O=C(NC1CCN(Cc2ccc(-c3ccccc3)cc2)CC1)c1ccc(Cl)nc1Cl	> 300 µM
O=C(NC1CCN(Cc2ccccc2)CC1)c1cnccc1Cl	> 1000 µM
O=C(NC1CCN(Cc2ccccc2)CC1)c1ccccc1Cl	> 400 µM
O=C(NC1CCN(Cc2cccc(O)c2)CC1)c1ccc(Cl)nc1Cl	> 300 µM
O=C(NC1CCN(Cc2cccc([N+](=O)[O-])c2)CC1)c1ccc(Cl)nc1Cl	> 300 µM
O=C(NC1CCN(Cc2ccc(OC(F)(F)F)cc2)CC1)c1ccc(Cl)cc1Cl	> 1000 µM
COc1cccc(CN2CCC(NC(=O)c3ccc(Cl)nc3)CC2)c1	> 1000 µM
O=C(NC1CCN(Cc2cccc(F)c2)CC1)c1ccc(Cl)cc1Cl	> 1000 µM
COc1cccc(CN2CCC(NC(=O)c3cccs3)CC2)c1	> 400 µM
O=C(NC1CCN(Cc2ccccc2)CC1)c1cccs1	> 400 µM

Compound	IC50
O=C(NC1CCN(Cc2ccccc2)CC1)c1ccncc1	> 1000 µM
Cc1cc(C)cc(CN2CCC(NC(=O)c3ccc(Cl)cc3Cl)CC2)c1	> 300 µM
COc1cccc(CN2CCC(NC(=O)c3ccc(Cl)cc3Cl)CC2)c1	> 200 µM
O=C(NC1CCN(Cc2c[nH]c3ccccc23)CC1)c1ccc(Cl)nc1Cl	> 300 µM
O=C(NC1CCN(Cc2ccccc2)CC1)c1ccc(Cl)cc1	> 1000 µM
O=C(NC1CCN(Cc2cc(Cl)cc(Cl)c2)CC1)c1ccc(Cl)cc1Cl	> 300 µM
COc1cccc(CN2CCC(NC(=O)c3cccnc3)CC2)c1	> 1000 µM
COc1cccc(CN2CCC(NC(=O)c3cccnc3Cl)CC2)c1	> 1000 µM
O=C(NC1CCN(Cc2ccc3c(c2)OCO3)CC1)c1ccc(Cl)nc1Cl	> 300 µM
NC(=O)c1cccc(CN2CCC(NC(=O)c3ccc(Cl)nc3Cl)CC2)c1	> 300 µM
COC(=O)c1cccc(CN2CCC(NC(=O)c3ccc(Cl)nc3Cl)CC2)c1	> 300 µM
O=C(NC1CCN(Cc2cccc(Cl)c2)CC1)c1ccc(Cl)cc1Cl	> 300 µM
O=C(O)c1cccc(CN2CCC(NC(=O)c3ccc(Cl)nc3Cl)CC2)c1	> 300 µM
O=C(NC1CCN(Cc2ccccc2)CC1)c1cccnc1	> 1000 µM
COc1cc(CN2CCC(NC(=O)c3ccc(Cl)cc3Cl)CC2)cc(OC)c1	> 1000 µM
O=C(NC1CCN(Cc2cccc(OCCO)c2)CC1)c1ccc(Cl)nc1Cl	> 300 µM

Target: T1, GABA transporter 2 (Mus musculus, UniProt P31651)
T1 sequence (P31651 whole entry): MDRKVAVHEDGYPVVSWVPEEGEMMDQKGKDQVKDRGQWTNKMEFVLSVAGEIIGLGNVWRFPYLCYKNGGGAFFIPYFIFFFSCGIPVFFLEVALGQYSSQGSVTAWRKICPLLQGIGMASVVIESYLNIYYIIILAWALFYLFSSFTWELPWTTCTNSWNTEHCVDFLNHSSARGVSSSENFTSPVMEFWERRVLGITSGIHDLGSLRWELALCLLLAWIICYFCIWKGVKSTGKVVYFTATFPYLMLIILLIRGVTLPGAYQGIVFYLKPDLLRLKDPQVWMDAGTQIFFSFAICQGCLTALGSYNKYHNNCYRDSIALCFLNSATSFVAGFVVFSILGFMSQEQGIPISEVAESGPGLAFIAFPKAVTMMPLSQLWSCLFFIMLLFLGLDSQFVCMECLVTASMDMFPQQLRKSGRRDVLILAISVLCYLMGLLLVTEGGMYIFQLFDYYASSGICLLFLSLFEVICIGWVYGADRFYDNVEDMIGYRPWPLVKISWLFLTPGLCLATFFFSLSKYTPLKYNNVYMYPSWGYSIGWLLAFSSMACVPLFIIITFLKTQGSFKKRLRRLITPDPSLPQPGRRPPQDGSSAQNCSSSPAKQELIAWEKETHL
Experiment: Inhibition of mouse BGT1 expressed in HEK293 cells assessed as reduction in [3H]GABA uptake after 3 mins by scintillation counting method
Type: cell-based
Details: read-out: IC50
Summary of the method: as §1

Compound	IC50
O=C(NC1CCN(Cc2ccccc2)CC1)c1cccnc1Cl	1650 µM
O=C(NC1CCN(Cc2cccs2)CC1)c1ccc(Cl)nc1Cl	> 300 µM
O=C(NC1CCN(Cc2ccccc2)CC1)c1ccnc(Cl)c1	300 µM
Cc1cccc(CN2CCC(NC(=O)c3ccc(Cl)cc3Cl)CC2)c1	> 300 µM
COc1cccc(CN2CCC(NC(=O)c3ccncc3)CC2)c1	> 1000 µM
O=C(OC1CCN(Cc2ccccc2)CC1)c1ccc(Cl)cc1Cl	> 1000 µM
O=C(OC1CCN(Cc2ccccc2)CC1)c1ccccc1	106 µM
O=C(NC1CCN(Cc2cccc(OC(F)(F)F)c2)CC1)c1ccc(Cl)cc1Cl	160 µM
O=C(NC1CCN(Cc2ccc(-c3ccccc3)cc2)CC1)c1ccc(Cl)nc1Cl	> 300 µM
O=C(NC1CCN(Cc2ccccc2)CC1)c1cnccc1Cl	39 µM
O=C(NC1CCN(Cc2ccccc2)CC1)c1ccccc1Cl	151 µM
O=C(NC1CCN(Cc2cccc(O)c2)CC1)c1ccc(Cl)nc1Cl	> 300 µM
O=C(NC1CCN(Cc2cccc([N+](=O)[O-])c2)CC1)c1ccc(Cl)nc1Cl	> 300 µM
O=C(NC1CCN(Cc2ccc(OC(F)(F)F)cc2)CC1)c1ccc(Cl)cc1Cl	> 1000 µM
COc1cccc(CN2CCC(NC(=O)c3ccc(Cl)nc3)CC2)c1	115 µM
O=C(NC1CCN(Cc2cccc(F)c2)CC1)c1ccc(Cl)cc1Cl	34 µM
COc1cccc(CN2CCC(NC(=O)c3cccs3)CC2)c1	390 µM
O=C(NC1CCN(Cc2ccccc2)CC1)c1cccs1	179 µM

Compound	IC50
O=C(NC1CCN(Cc2ccccc2)CC1)c1ccncc1	1150 µM
Cc1cc(C)cc(CN2CCC(NC(=O)c3ccc(Cl)cc3Cl)CC2)c1	> 300 µM
COc1cccc(CN2CCC(NC(=O)c3ccc(Cl)cc3Cl)CC2)c1	26 µM
Clc1ccc(CNC2CCN(Cc3ccccc3)CC2)c(Cl)c1	112 µM
O=C(NC1CCN(Cc2c[nH]c3ccccc23)CC1)c1ccc(Cl)nc1Cl	58 µM
O=C(NC1CCN(Cc2ccccc2)CC1)c1ccc(Cl)cc1	77 µM
O=C(NC1CCN(Cc2cc(Cl)cc(Cl)c2)CC1)c1ccc(Cl)cc1Cl	> 300 µM
COc1cccc(CN2CCC(NC(=O)c3cccnc3)CC2)c1	> 1000 µM
COc1cccc(CN2CCC(NC(=O)c3cccnc3Cl)CC2)c1	1670 µM
O=C(NC1CCN(Cc2ccc3c(c2)OCO3)CC1)c1ccc(Cl)nc1Cl	60 µM
NC(=O)c1cccc(CN2CCC(NC(=O)c3ccc(Cl)nc3Cl)CC2)c1	> 300 µM
COC(=O)c1cccc(CN2CCC(NC(=O)c3ccc(Cl)nc3Cl)CC2)c1	> 300 µM
O=C(NC1CCN(Cc2cccc(Cl)c2)CC1)c1ccc(Cl)cc1Cl	> 300 µM
O=C(O)c1cccc(CN2CCC(NC(=O)c3ccc(Cl)nc3Cl)CC2)c1	> 300 µM
O=C(NC1CCN(Cc2ccccc2)CC1)c1cccnc1	> 1000 µM
COc1cc(CN2CCC(NC(=O)c3ccc(Cl)cc3Cl)CC2)cc(OC)c1	30 µM
O=C(NC1CCN(Cc2cccc(OCCO)c2)CC1)c1ccc(Cl)nc1Cl	> 300 µM

Target: T2, GABA transporter 3 (Mus musculus, UniProt P31649)
T2 sequence (P31649 whole entry): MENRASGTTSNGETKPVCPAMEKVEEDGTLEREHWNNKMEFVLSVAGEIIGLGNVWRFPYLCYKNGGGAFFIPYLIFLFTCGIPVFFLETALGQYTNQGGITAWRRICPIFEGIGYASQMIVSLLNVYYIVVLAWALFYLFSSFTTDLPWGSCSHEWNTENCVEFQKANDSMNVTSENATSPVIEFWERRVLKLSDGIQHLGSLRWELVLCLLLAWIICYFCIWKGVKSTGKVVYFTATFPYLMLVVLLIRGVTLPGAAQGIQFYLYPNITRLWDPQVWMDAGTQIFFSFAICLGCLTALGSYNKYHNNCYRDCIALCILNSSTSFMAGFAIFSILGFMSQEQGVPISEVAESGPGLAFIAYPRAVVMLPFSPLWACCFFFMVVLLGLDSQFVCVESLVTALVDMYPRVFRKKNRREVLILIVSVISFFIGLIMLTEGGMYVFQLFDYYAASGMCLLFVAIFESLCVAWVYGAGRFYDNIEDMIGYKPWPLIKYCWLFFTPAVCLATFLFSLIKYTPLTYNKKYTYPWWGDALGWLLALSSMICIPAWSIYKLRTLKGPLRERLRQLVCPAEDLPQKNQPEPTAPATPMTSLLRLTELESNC
Experiment: Inhibition of mouse GAT2 expressed in HEK293 cells assessed as reduction in [3H]GABA uptake after 3 mins by scintillation counting method
Type: cell-based
Details: not given
Summary of the method: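 HEK293 cells stably expressing mouse GAT2 were kept under blasticidin-S (5 µg/mL) selection. Ice-cold washes preceded scintillation counting. IC50 came from a variable-slope sigmoidal fit.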

Compound	IC50
O=C(NC1CCN(Cc2ccccc2)CC1)c1cccnc1Cl	> 1000 µM
O=C(NC1CCN(Cc2cccs2)CC1)c1ccc(Cl)nc1Cl	> 300 µM
O=C(NC1CCN(Cc2ccccc2)CC1)c1ccnc(Cl)c1	> 1000 µM
Cc1cccc(CN2CCC(NC(=O)c3ccc(Cl)cc3Cl)CC2)c1	> 300 µM
COc1cccc(CN2CCC(NC(=O)c3ccncc3)CC2)c1	> 1000 µM
O=C(OC1CCN(Cc2ccccc2)CC1)c1ccc(Cl)cc1Cl	> 1000 µM
O=C(OC1CCN(Cc2ccccc2)CC1)c1ccccc1	349 µM
O=C(NC1CCN(Cc2cccc(OC(F)(F)F)c2)CC1)c1ccc(Cl)cc1Cl	> 1000 µM
O=C(NC1CCN(Cc2ccc(-c3ccccc3)cc2)CC1)c1ccc(Cl)nc1Cl	> 300 µM
O=C(NC1CCN(Cc2ccccc2)CC1)c1cnccc1Cl	150 µM
O=C(NC1CCN(Cc2ccccc2)CC1)c1ccccc1Cl	> 400 µM
O=C(NC1CCN(Cc2cccc(O)c2)CC1)c1ccc(Cl)nc1Cl	> 300 µM
O=C(NC1CCN(Cc2cccc([N+](=O)[O-])c2)CC1)c1ccc(Cl)nc1Cl	> 300 µM
O=C(NC1CCN(Cc2ccc(OC(F)(F)F)cc2)CC1)c1ccc(Cl)cc1Cl	> 1000 µM
COc1cccc(CN2CCC(NC(=O)c3ccc(Cl)nc3)CC2)c1	540 µM
O=C(NC1CCN(Cc2cccc(F)c2)CC1)c1ccc(Cl)cc1Cl	> 1000 µM
COc1cccc(CN2CCC(NC(=O)c3cccs3)CC2)c1	> 400 µM
O=C(NC1CCN(Cc2ccccc2)CC1)c1cccs1	> 400 µM

Compound	IC50
O=C(NC1CCN(Cc2ccccc2)CC1)c1ccncc1	> 1000 µM
Cc1cc(C)cc(CN2CCC(NC(=O)c3ccc(Cl)cc3Cl)CC2)c1	> 300 µM
COc1cccc(CN2CCC(NC(=O)c3ccc(Cl)cc3Cl)CC2)c1	> 200 µM
Clc1ccc(CNC2CCN(Cc3ccccc3)CC2)c(Cl)c1	> 400 µM
O=C(NC1CCN(Cc2c[nH]c3ccccc23)CC1)c1ccc(Cl)nc1Cl	> 300 µM
O=C(NC1CCN(Cc2ccccc2)CC1)c1ccc(Cl)cc1	590 µM
O=C(NC1CCN(Cc2cc(Cl)cc(Cl)c2)CC1)c1ccc(Cl)cc1Cl	> 300 µM
COc1cccc(CN2CCC(NC(=O)c3cccnc3)CC2)c1	> 1000 µM
COc1cccc(CN2CCC(NC(=O)c3cccnc3Cl)CC2)c1	> 1000 µM
O=C(NC1CCN(Cc2ccc3c(c2)OCO3)CC1)c1ccc(Cl)nc1Cl	> 300 µM
NC(=O)c1cccc(CN2CCC(NC(=O)c3ccc(Cl)nc3Cl)CC2)c1	> 300 µM
COC(=O)c1cccc(CN2CCC(NC(=O)c3ccc(Cl)nc3Cl)CC2)c1	> 300 µM
O=C(NC1CCN(Cc2cccc(Cl)c2)CC1)c1ccc(Cl)cc1Cl	> 300 µM
O=C(O)c1cccc(CN2CCC(NC(=O)c3ccc(Cl)nc3Cl)CC2)c1	> 300 µM
O=C(NC1CCN(Cc2ccccc2)CC1)c1cccnc1	> 1000 µM
COc1cc(CN2CCC(NC(=O)c3ccc(Cl)cc3Cl)CC2)cc(OC)c1	1200 µM
O=C(NC1CCN(Cc2cccc(OCCO)c2)CC1)c1ccc(Cl)nc1Cl	> 300 µM
